Results as given in ChEMBL document CHEMBL3994602, “Termisoflavones A-C, Isoflavonoid Glycosides from Termite-Associated Streptomyces sp. RB1” (2016).
The source made the active and inactive calls. The calls are words filed in the database; no cut-off is given here.

Legend:
Type in all cases: functional
LLC-PK1 = assay: Renoprotective activity in pig LLC-PK1 cells assessed as inhibition of cisplatin-induced damage by measuring cell viability up to 100 uM preincubated for 24 hrs followed by addition of Ez-Cytox reagent and measured after 2 hrs relative to control
Method in brief: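 LLC-PK1 pig kidney epithelial cells were cultured in DMEM with 10% FBS, 1% penicillin/streptomycin and 4 mM L-glutamine at 37 °C, 5% CO2. Cells were seeded at 1 × 10^4 per well and allowed to adhere for 2 h. Test sample and/or 25 μM cisplatin were added and incubated for 24 h. Medium was replaced with serum-free medium plus Ez-Cytox for 2 h at 37 °C, then absorbance was read at 450 nm. N-acetyl cysteine was the positive control.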

Escherichia coli = assay: Antibacterial activity against Escherichia coli DH10B by EUCAST method; details: K-12 substr. DH10B
Method in brief: (§1)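 Minimal inhibitory concentrations were determined by the EUCAST method, with streptomycin sulfate as the positive control.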

Candida albicans = assay: Antifungal activity against Candida albicans SC5314 by CLSI M27-A3 broth microdilution method
Method in brief: (§2)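 MICs were determined by broth microdilution following CLSI standard M27-A3, with fluconazole as the positive control.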

Cryptococcus neoformans = assay: Antifungal activity against Cryptococcus neoformans H99 by CLSI M27-A3 broth microdilution method; details: var grubii H99; method in brief: as §2
Staphylococcus aureus = assay: Antibacterial activity against Staphylococcus aureus NCTC 8325-4 by EUCAST method; method in brief: as §1

Structure (SMILES): C[C@@H]1O[C@@H](Oc2ccc(-c3coc4cc(O[C@@H]5O[C@@H](C)[C@H](O)[C@@H](O)[C@H]5O)ccc4c3=O)cc2)[C@H](O)[C@H](O)[C@H]1O
- Activity (LLC-PK1; Sus scrofa): Active
- MIC (Escherichia coli): > 100 µg/mL
- MIC (Candida albicans): > 100 µg/mL
- MIC (Cryptococcus neoformans): > 100 µg/mL
- MIC (Staphylococcus aureus): > 100 µg/mL

Structure (SMILES): O=c1c(-c2ccc(O)cc2)coc2cc(O)ccc12 [DAIDZEIN]
- Activity (LLC-PK1; Sus scrofa): Active
- MIC (Escherichia coli): > 100 µg/mL
- MIC (Candida albicans): > 100 µg/mL
- MIC (Cryptococcus neoformans): > 100 µg/mL
- MIC (Staphylococcus aureus): > 100 µg/mL

Structure (SMILES): O=c1c(-c2ccc(O)cc2)coc2cc(O[C@@H]3O[C@H](CO)[C@@H](O)[C@H](O)[C@H]3O)cc(O)c12 [GENISTIN]
- Activity (LLC-PK1; Sus scrofa): Active
- MIC (Escherichia coli): > 100 µg/mL
- MIC (Candida albicans): > 100 µg/mL
- MIC (Cryptococcus neoformans): > 100 µg/mL
- MIC (Staphylococcus aureus): > 100 µg/mL

Structure (SMILES): C[C@@H]1O[C@@H](Oc2ccc3c(=O)c(-c4ccc(O)cc4)coc3c2)[C@H](O)[C@H](O)[C@H]1O
- Activity (LLC-PK1): >80%
- MIC (Escherichia coli): > 100 µg/mL
- MIC (Candida albicans): > 100 µg/mL
- MIC (Cryptococcus neoformans): > 100 µg/mL
- MIC (Staphylococcus aureus): > 100 µg/mL

Structure (SMILES): C[C@@H]1O[C@@H](Oc2cc(O)c3c(=O)c(-c4ccc(O)cc4)coc3c2)[C@H](O)[C@H](O)[C@H]1O
- Activity (LLC-PK1; Sus scrofa): Active
- MIC (Escherichia coli): > 100 µg/mL
- MIC (Candida albicans): > 100 µg/mL
- MIC (Cryptococcus neoformans): > 100 µg/mL
- MIC (Staphylococcus aureus): > 100 µg/mL

Structure (SMILES): CO[C@@H]1[C@@H](O)[C@H](C)O[C@@H](Oc2ccc(-c3coc4cc(O[C@@H]5O[C@@H](C)[C@H](O)[C@@H](OC)[C@H]5O)ccc4c3=O)cc2)[C@@H]1O
- Activity (LLC-PK1; Sus scrofa): Active
- MIC (Escherichia coli): > 100 µg/mL
- MIC (Candida albicans): > 100 µg/mL
- MIC (Cryptococcus neoformans): > 100 µg/mL
- MIC (Staphylococcus aureus): > 100 µg/mL

Structure (SMILES): CO[C@@H]1[C@@H](O)[C@H](C)O[C@@H](Oc2ccc(-c3coc4cc(O[C@@H]5O[C@@H](C)[C@H](O)[C@@H](OC)[C@H]5O)cc(O)c4c3=O)cc2)[C@@H]1O
- Activity (LLC-PK1; Sus scrofa): Active
- MIC (Escherichia coli): > 100 µg/mL
- MIC (Candida albicans): > 100 µg/mL
- MIC (Cryptococcus neoformans): > 100 µg/mL
- MIC (Staphylococcus aureus): > 100 µg/mL

Structure (SMILES): O=c1c(-c2ccc(O)cc2)coc2cc(O[C@@H]3O[C@H](CO)[C@@H](O)[C@H](O)[C@H]3O)ccc12 [DAIDZIN]
- Activity (LLC-PK1): >80%
- MIC (Escherichia coli): > 100 µg/mL
- MIC (Candida albicans): > 100 µg/mL
- MIC (Cryptococcus neoformans): > 100 µg/mL
- MIC (Staphylococcus aureus): > 100 µg/mL

Structure (SMILES): CO[C@@H]1[C@@H](O)[C@H](C)O[C@@H](Oc2ccc(-c3coc4cc(O[C@@H]5O[C@@H](C)[C@H](O)[C@@H](O)[C@H]5O)cc(O)c4c3=O)cc2)[C@@H]1O
- MIC (Escherichia coli): > 100 µg/mL
- MIC (Candida albicans): > 100 µg/mL
- MIC (Cryptococcus neoformans): > 100 µg/mL
- MIC (Staphylococcus aureus): > 100 µg/mL

Structure (SMILES): C[C@@H]1O[C@@H](Oc2ccc(-c3coc4cc(O[C@@H]5O[C@@H](C)[C@H](O)[C@@H](O)[C@H]5O)cc(O)c4c3=O)cc2)[C@H](O)[C@H](O)[C@H]1O
- Activity (LLC-PK1; Sus scrofa): Active
- MIC (Escherichia coli): > 100 µg/mL
- MIC (Candida albicans): > 100 µg/mL
- MIC (Cryptococcus neoformans): > 100 µg/mL
- MIC (Staphylococcus aureus): > 100 µg/mL

Structure (SMILES): COc1cc2c(=O)c(-c3ccc(O)cc3)coc2cc1O[C@@H]1O[C@@H](C)[C@H](O)[C@@H](O)[C@H]1O
- MIC (Escherichia coli): > 100 µg/mL
- MIC (Candida albicans): > 100 µg/mL
- MIC (Cryptococcus neoformans): > 100 µg/mL
- MIC (Staphylococcus aureus): > 100 µg/mL
